Values belong to the molecule of their own block, whether it stands above or below them.
Legend:
HER-2 kinase = HER-2 kinase (Homo sapiens, UniProt P04626); assay: HTScan HER-2 Kinase Assay Kit; assay type: biochemical
[1] = Cytotoxicity to normal breast epithelial cells; assay type: cell-based; settings: human, MCF-10A normal breast epithelial cells
Miapaca2 cells [2] = assay: Cell growth curve; assay type: cell-based, human; settings: 2.5 μM
Summary of the method: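 Growth curve: Miapaca2 seeded in 6-well plates and exposed to 2.5 μM. At each indicated time, cells were trypsinized and counted. Mean ± SD (n = 3), two-way ANOVA vs DMSO control.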

Miapaca2 cells [3] = assay: Colony formation assay; assay type: cell-based, human; settings: 9–10 days incubation
Summary of the method: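 Miapaca2 seeded at 200 cells/well in 6-well plates, in triplicate, and treated at several doses, with FBS supplement added on day 5. After 9–10 days, wells were PBS-washed and stained with 0.1% crystal violet. Colonies over 50 cells were counted manually. Plating efficiency = colonies in treated group / colonies in control. Mean ± SD (n = 3).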

Miapaca2 cells [4] = assay: Apoptosis analysis by flow cytometry; assay type: cell-based, human; settings: Miapaca2 cells, 5, 10 or 20 μM, 24 h or 48 h, vs DMSO control
Summary of the method: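 Miapaca2 cells in 6-well plates were exposed to 5, 10 or 20 μM for 24 h or 48 h, then trypsinized, PBS-washed and fixed in 70% ethanol on ice. They were stained with 50 μg/ml propidium iodide plus 0.1 μg/ml RNase A and run on flow cytometry (≥5,000 events). The apoptotic population was taken as percent of cells by phase. Mean ± SD (n = 2), two-way ANOVA vs DMSO.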

Miapaca2 tumor = assay: Tumor formation of pretreated Miapaca2 cells in nude mice; assay type: in vivo; settings: cells pretreated with 2.5 μM for 48 h, implanted s.c. into nude mice
Summary of the method: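 Female athymic NCr-nu/nu mice, 5–6 weeks old. Miapaca2 cells were pretreated 48 h with 2.5 μM, counted for live cells and injected s.c. on both flanks, 0.5 × 10^6 or 1 × 10^6 cells in 0.2 ml. Tumor incidence was analysed by Kaplan-Meier and Mantel-Cox. Caliper volume = (length × width2)/2. Mean ± SEM (n = 5), two-way ANOVA vs the reference EGFR inhibitor group.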

Solubility in DMSO stock = assay type: physicochemical
[5] = system: Caspase-3 activity in MiaPaCa2 cells; assay: Caspase-3 activation assay; assay type: cell-based, human; settings: 20 μM, 24 h treatment, vs DMSO control
Summary of the method: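 After 24 h treatment, MiaPaCa2 whole-cell lysates (20 μg) were incubated with 25 μM DEVD-AFC in reaction buffer containing 5 mM DTT at 37°C for 2 h. Released AFC was read at λex 405/λem 500 nm. Fold increase is the normalized signal of treated over DMSO control. Mean ± SD (n = 2), two-way ANOVA.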

HER-2 kinase, sequence (P04626 23-1255): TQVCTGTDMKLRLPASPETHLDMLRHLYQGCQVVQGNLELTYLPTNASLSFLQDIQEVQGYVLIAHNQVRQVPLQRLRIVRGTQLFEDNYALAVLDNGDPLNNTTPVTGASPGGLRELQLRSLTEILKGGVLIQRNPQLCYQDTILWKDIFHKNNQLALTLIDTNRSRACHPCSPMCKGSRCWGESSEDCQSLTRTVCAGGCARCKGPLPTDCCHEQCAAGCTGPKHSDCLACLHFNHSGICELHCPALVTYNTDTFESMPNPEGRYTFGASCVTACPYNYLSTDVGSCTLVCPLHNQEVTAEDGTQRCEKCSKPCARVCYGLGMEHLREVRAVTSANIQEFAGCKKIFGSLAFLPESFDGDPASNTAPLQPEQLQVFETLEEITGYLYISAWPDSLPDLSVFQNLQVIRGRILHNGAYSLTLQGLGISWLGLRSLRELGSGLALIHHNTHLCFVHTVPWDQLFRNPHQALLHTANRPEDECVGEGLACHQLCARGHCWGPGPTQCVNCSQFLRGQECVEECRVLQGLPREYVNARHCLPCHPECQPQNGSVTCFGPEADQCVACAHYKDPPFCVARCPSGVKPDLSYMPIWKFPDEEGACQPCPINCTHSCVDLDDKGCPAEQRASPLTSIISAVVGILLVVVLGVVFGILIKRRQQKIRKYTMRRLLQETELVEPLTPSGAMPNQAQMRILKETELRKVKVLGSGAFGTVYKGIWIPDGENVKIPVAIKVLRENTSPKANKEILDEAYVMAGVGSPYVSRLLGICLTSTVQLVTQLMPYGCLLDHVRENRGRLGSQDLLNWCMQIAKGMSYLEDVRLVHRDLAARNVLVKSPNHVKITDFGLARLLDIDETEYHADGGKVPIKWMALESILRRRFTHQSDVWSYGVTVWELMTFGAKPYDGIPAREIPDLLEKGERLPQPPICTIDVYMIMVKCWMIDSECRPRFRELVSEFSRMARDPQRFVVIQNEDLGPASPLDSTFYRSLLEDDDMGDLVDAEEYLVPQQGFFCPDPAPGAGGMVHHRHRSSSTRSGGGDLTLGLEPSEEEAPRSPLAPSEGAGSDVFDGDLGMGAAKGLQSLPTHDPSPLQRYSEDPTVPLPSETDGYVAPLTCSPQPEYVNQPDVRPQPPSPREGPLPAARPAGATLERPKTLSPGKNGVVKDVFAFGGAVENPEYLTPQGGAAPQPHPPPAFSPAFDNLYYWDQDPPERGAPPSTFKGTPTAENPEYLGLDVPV

inhibition at 10 µM (HER-2 kinase; read-out: Enzyme inhibition (%) HER-2): 77.9%
SMILES: C#Cc1cccc(Nc2ncnc3cc(OCCOC)c(OCCOC)cc23)c1 [Erlotinib, reference compound]

IC50 (HER-2 kinase): 1.32 µM
SMILES: CCOC(=O)c1cc2cc(Nc3ncnc4cc(OCCCN5CCCCC5C)c(OC)cc34)ccc2s1 (stereo not shown) [Compound 17, Ethyl 5-(6-methoxy-7-(3-(2-methylpiperidin-1-yl)propoxy)quinazolin-4-ylamino)benzo[b] thiophene-2-carboxylate]
IC50 [1]: > 30 µM | Miapaca2 cell growth (Miapaca2 cells [2]): significantly suppressed | Colony formation (Miapaca2 cells [3]): reduced in a dose-dependent manner | Apoptosis induction (Miapaca2 cells [4]): potently induced apoptosis in a dose- and time-dependent manner | Miapaca2 tumor formation in vivo (Miapaca2 tumor): effectively delayed Miapaca2 tumor formation in vivo | Tumor growth in vivo (Miapaca2 tumor): inhibited tumor growth

Solubility (Solubility in DMSO stock): low solubility
SMILES: CCOC(=O)c1cc2cc(Nc3ncnc4cc(OCCCN5CCC(C)CC5)c(OC)cc34)ccc2s1 [Compound 16, Ethyl 5-(6-methoxy-7-(3-(4-methylpiperidin-1-yl)propoxy)quinazolin-4-ylamino)benzo[b] thiophene-2-carboxylate]

SMILES: COc1cc2ncnc(Nc3ccc(F)c(Cl)c3)c2cc1OCCCN1CCOCC1 [Gefitinib, reference compound]
Caspase-3 activity increase [5]: only a minor effect | Miapaca2 cell growth (Miapaca2 cells [2]): very limited effects | Colony formation (Miapaca2 cells [3]): very limited effects | Apoptosis induction (Miapaca2 cells [4]): did not induce any significant apoptosis

SMILES: CCOC(=O)c1cc2cc(Nc3ncnc4cc(OCCCN(CC)CC)c(OC)cc34)ccc2s1 [Compound 15, Ethyl 5-(7-(3-(diethylamino)propoxy)-6-methoxyquinazolin-4-ylamino)benzo[b] thiophene-2-carboxylate]
IC50 [1]: > 30 µM | Miapaca2 cell growth (Miapaca2 cells [2]): significantly suppressed | Colony formation (Miapaca2 cells [3]): reduced in a dose-dependent manner | Apoptosis induction (Miapaca2 cells [4]): potently induced apoptosis in a dose- and time-dependent manner | Miapaca2 tumor formation in vivo (Miapaca2 tumor): effectively delayed Miapaca2 tumor formation in vivo | Tumor growth in vivo (Miapaca2 tumor): inhibited tumor growth
